# Bioassay records deposited in PubChem BioAssay by several laboratories.
# NPY-Y2 PAM-ag: NPY-Y2 potentiators or agonists, primary screen, cell-based | AID 1359, 2008 | cells expressing NPY-Y2, potentiator/agonist read-out | activation, % at 3.6 µM | hit rate 0.45% among 220,000 | Neuropeptide Y receptor type 2 (Homo sapiens), P49146; in the data active = activation above about 27%;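 note: cells stimulated with NPY near EC25 plus isoproterenol at EC100; 0% = vehicle plus submaximal agonist and 100% = vehicle plus saturating agonist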
# Furin inh: human furin inhibitors, primary screen, biochemical, fluorescence intensity | P09958 | purified furin, fluorogenic substrate cleavage | inhibition, % at 20 µM or 30 µM | hit rate 0.061% among 220,000 | AID 463115, 2010; in the data active = inhibition above about 25%
# Target sequence (P09958 108-714 limits assumed): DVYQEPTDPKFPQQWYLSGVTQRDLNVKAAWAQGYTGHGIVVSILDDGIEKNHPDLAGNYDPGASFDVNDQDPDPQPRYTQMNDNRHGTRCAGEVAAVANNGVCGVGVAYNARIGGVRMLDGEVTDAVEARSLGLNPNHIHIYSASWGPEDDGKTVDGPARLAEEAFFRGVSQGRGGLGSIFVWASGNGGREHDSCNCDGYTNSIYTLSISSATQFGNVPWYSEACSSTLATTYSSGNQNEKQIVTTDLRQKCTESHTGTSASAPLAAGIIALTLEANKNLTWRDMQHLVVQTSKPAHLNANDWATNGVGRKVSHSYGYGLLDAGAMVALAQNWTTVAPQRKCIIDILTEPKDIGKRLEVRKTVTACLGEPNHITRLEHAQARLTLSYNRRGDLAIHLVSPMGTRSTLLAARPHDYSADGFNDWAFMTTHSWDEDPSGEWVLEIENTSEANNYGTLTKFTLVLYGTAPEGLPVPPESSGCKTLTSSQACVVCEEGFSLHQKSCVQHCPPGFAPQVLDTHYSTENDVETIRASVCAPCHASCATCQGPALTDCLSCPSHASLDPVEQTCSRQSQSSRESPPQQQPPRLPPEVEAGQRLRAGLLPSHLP
# NPY Y1 blocker: NPY-Y1 receptor antagonists, primary screen, cell-based. inhibition, % at 3.6 µM. hit rate 1% among 200,000. HEK293-CNG Y1 cells, membrane potential fluorescence; NPY at EC95, then isoproterenol;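 active = inhibition above the campaign mean inhibition of all tested compounds plus 3 SD, cut at about 20% in these data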;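 note: 0% = DMSO wells given NPY plus isoproterenol and 100% = isoproterenol alone without NPY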
#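 Test system – HEK293 Y1/CNG channel cell line · Also added – NPY agonist 25 nM, then isoproterenol 1 µM plus Ro 20-1724 25 µM · Compound dosing – one concentration, 3.6 µM, in 0.4% DMSO · Schedule – compound incubation 1 h at room temperature, readout 45 min post-stimulation · Technique – fluorescence, membrane potential probe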
# NPY1 pot ag: NPY-Y1 receptor potentiators or agonists, primary screen, cell-based; Neuropeptide Y receptor type 1 (Homo sapiens), P25929; NPY-Y1 expressing cells, potentiator/agonist activation; activation, % at 3.6 µM; hit rate 0.37% among 220,000; in the data active = activation above about 33%, passing the limit was not always enough;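 note: cells stimulated with NPY at EC10 then isoproterenol at EC100; 0% = low agonist plus stimulus and 100% = saturating agonist plus stimulus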
# NPY Y2 blocker: NPY-Y2 receptor antagonists, primary screen, cell-based; NPY-Y2 expressing cells, antagonist mode; inhibition, % at 2.7 µM; hit rate 0.99% among 140,000; AID 793, 2007; in the data active = inhibition above about 17%;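 note: 0% = vehicle with agonist challenge and 100% = reference antagonist with challenge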
# KCC2 mod: KCC2 cotransporter modulators, thallium flux, primary screen, cell-based, HEK293 KCC2, FluoZin-2 fluorescence, MLSMR | Solute carrier family 12 member 5 (Homo sapiens), Q9H2X9 | KCC2 cells, thallium flux FluoZin-2 fluorescence | B-score of Tl+ flux slope (higher = more flux/activation; lower = inhibition) at 10 µM | hit rate 2.2% among 190,000;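 active = thallium flux slope and its plate-corrected score both differing from the plate sample mean at a set confidence after two filtering rounds, in either direction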;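 note: slope of fluorescence scaled to starting intensity during 10 to 20 s after thallium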
# KCC2 secondary: KCC2 modulators in sodium-free buffer, confirmation, cell-based, HEK293 KCC2, thallium flux, secondary assay. hit rate 15% among 3,700. normalised thallium flux (F/F0 slope) at 10 µM. AID 1713, 2009. FluoZin2 fluorescence; stronger effect = higher value. shares compounds with KCC2 mod;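 active = thallium flux slope above the same plate's solvent-only control mean plus 3 SD; inconclusive = the two replicate wells disagree; inactive = no significant difference from solvent-only control wells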
# KCC2 bumet counter: thallium flux persisting under bumetanide in KCC2 cells, confirmation, counter-screen for KCC2 modulator project, cell-based, HEK293 KCC2, FluoZin2, secondary assay 3. hit rate 49% among 3,700. HEK293-KCC2 + bumetanide/ouabain; stronger effect = higher value. normalized thallium flux at 10 µM. AID 1714, 2009. shares compounds with KCC2 mod;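 active = thallium entry rate above the same plate's blocked-transporter control wells by more than 3 SD; inconclusive = the two repeat wells disagree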;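 note: raw slope of fluorescence over initial fluorescence between 10 and 20 s after thallium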
# KCC2 secondary2: KCC2 modulators without ouabain present, confirmation, cell-based, HEK293 KCC2, thallium flux, FluoZin2, secondary assay 2. thallium flux FluoZin2 fluorescence; actives lie on both sides; F/F0 rise rate, 10–20 s post-thallium. shares compounds with KCC2 mod. hit rate 23% among 3,700. normalized thallium flux at 10 µM. AID 1715, 2009;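 active = thallium flux slope more than 3 SD above or below the plate's solvent-only control mean, mostly below; inconclusive = the two repeat wells disagreed; inactive = no significant shift from solvent-only controls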;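 note: raw slope with 0.1% DMSO as baseline and bumetanide as block control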
# HEK counter1: thallium flux modulation in parental HEK cells, confirmation, counter-screen for KCC2 modulator project, cell-based, counterscreen 1; hit rate 46% among 3,700; thallium flux rate (normalised fluorescence) at 10 µM; shares compounds with KCC2 mod; AID 1716, 2009; HEK293 parental cells, thallium flux FluoZin2, ouabain; baseline-ratio fluorescence slope, 10–20 s after thallium;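 active = thallium flux rate significantly above the same plate's solvent-only control wells, beyond their mean plus 3 SD; inconclusive = the two replicate wells gave conflicting results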
# KCC2 retest ouab: KCC2 inhibitors and activators, ouabain retest, confirmation, HEK-KCC2 cells. shares compounds with KCC2 mod. HEK293-KCC2, thallium flux FluoZin2 fluorescence; bidirectional: low = inhibitor, high = activator. raw Tl+ flux slope (below DMSO = inhibition, above = activation) at 10 µM. hit rate 48% among 3,700. AID 1717, 2009;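 active = thallium flux slope beyond 3 SD from same-plate DMSO control mean in most replicates, usually higher, sometimes lower; inconclusive = repeat tests gave conflicting results; inactive = no significant difference from controls in most replicates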;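 note: slope of initial-normalized fluorescence between seconds 10 and 20 after thallium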
# HEK293 Tl flux2: native HEK Tl+ uptake effects, second counter-screen – HEK cells, counterscreen 2, counter-screen for KCC2 modulator project, confirmation. thallium flux slope at 10 µM. shares compounds with KCC2 mod. hit rate 33% among 3,700. HEK293 parental, thallium flux FluoZin-2 fluorescence slope;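 active = thallium flux slope above the same plate's solvent-control mean plus 3 SD in both duplicate wells; inconclusive = duplicate wells that disagreed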;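 note: run without ouabain in cells lacking the KCC2 cotransporter; slope of fluorescence scaled to its starting value between 10 and 20 s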
# Numbers without * were called inactive; ? = inconclusive; · = no result given. The list is not random: actives were taken first. Their share in the collection is about 3.7%.
SMILES,NPY-Y2 PAM-ag,Furin inh,NPY Y1 blocker,NPY1 pot ag,NPY Y2 blocker,KCC2 mod,KCC2 secondary,KCC2 bumet counter,KCC2 secondary2,HEK counter1,KCC2 retest ouab,HEK293 Tl flux2
S=C(Nc1ccc2nccnc2c1)N1CCOCC1,-11,-17,5,13,·,1.3,·,·,·,·,·,·
Cc1ccc(-c2n[nH]c(=O)c3ccccc23)cc1S(=O)(=O)NCCN1CCOCC1,10,-20,1,25,1,0.32,0.009,0.0087*,0.032,0.0088*,0.023,?
Cc1cc(C(=O)NNS(=O)(=O)c2ccc(C(C)(C)C)cc2)nn1C(C)(C)C,7,-25,·,-27,·,0.14,·,·,·,·,·,·
COc1ccc(CN2CC(C(=O)NCCC(C)C)CC2=O)cc1 (stereo unspecified),-2,-23,7,-1,·,0.51,·,·,·,·,·,·
NS(=O)(=O)c1ccc2c(c1)C1C=CCC1C(C1CC=CCC1)N2 (stereo unspecified),-21,-5,1,-10,4,4.7*,0.0078,0.0059,0.033,0.0076,0.021,0.01
C=C(C)Cn1c(CCCNC(=O)CC)nc2ccccc21,4,-9,2,-12,5,-5*,0.0085,0.0065,0.033,0.0079,0.023,0.011
Cc1ccc2cc(CN(CCN(C)C)C(=S)Nc3ccccc3)c(=O)[nH]c2c1C,4,-16,11,-14,·,-0.37,·,·,·,·,·,·
Cc1ccc2nc(NC(=O)c3ccccn3)sc2c1,15,-19,1,17,·,7.9*,?,0.041*,0.032,0.018*,0.036*,0.011*
CC1=C(C(=O)Nc2ccccc2)C(c2sccc2C)n2nnnc2N1 (stereo unspecified),4,-5,-6,0,1,·,·,·,·,·,·,·
N#Cc1cc2c(nc1SCC(O)CS(=O)(=O)Cc1ccccc1)CCCC2 (stereo unspecified),7,9,-1,1,6,-2.9*,?,0.0053,0.032,0.0072,?,0.01
CCNC(=S)Nc1cc(Cl)ccc1Oc1ccccc1,2,-10,3,-17,12,0.27,·,·,·,·,·,·
Cc1sc2ncnc(SCC#N)c2c1C,-5,-5,0,-7,3,4.5*,0.0061,0.016*,0.032,0.0099*,?,?
COc1ccc(OC)c2sc(NC(=O)c3ccc(Cl)s3)nc12,5,-8,5,2,0,·,·,·,·,·,·,·
O=C(CSc1ccc(-c2ccccc2)nn1)N1CCCc2ccccc21,8,-22,0,-23,5,-4.7*,0.0075,0.0053,0.021*,0.0071,?,0.011
Cn1c(=S)ccc2ccccc21,-7,-5,-2,-6,·,-0.21,·,·,·,·,·,·
CC(C)N1C(=O)C2C(C(=O)NCc3ccccc3)C3C=CC2(O3)C1C(=O)NC(C)(C)C (stereo unspecified),5,-14,15,21,0,2.8*,0.0094,0.0062,0.03,0.0077,0.026,0.01
CCOC(=O)c1[nH]c(C)c(C(=O)N2CCN(c3ccccc3)CC2)c1C,-4,-9,3,-25,5,·,·,·,·,·,·,·
CN=C(Nc1ccc(C(=O)OC)s1)c1ccc(Cl)cc1,3,-34,-1,8,·,-0.59,·,·,·,·,·,·
CN(C)c1ccc(-c2nnn(Cc3ccccc3Br)n2)cc1,13,-22,-6,0,3,-4.3*,0.0093,0.011*,0.032,?,0.021,0.01
C[n+]1cccc(C(=O)NNC(=O)C23CC4CC(CC(C4)C2)C3)c1,-14,-16,-1,-2,·,-1.2,·,·,·,·,·,·
Cc1cc(C)nc(N/C(=N\S(=O)(=O)Cc2ccccc2)Nc2ccccc2Br)n1,-3,-9,3,7,7,3.6,·,·,·,·,·,·
COc1ccc(/C=C/C(=O)NC(=S)NNC(=O)Cc2cccs2)cc1,2,-10,0,-1,5,1.8,·,·,·,·,·,·
CC(/C=C/c1ccco1)=N\NC(=O)c1cc(Cl)ccc1O,-2,-26,3,-23,·,13*,0.016*,0.026*,0.039,?,0.032*,0.011
CCOc1ccccc1CN1C(=O)c2ccccc2C1C(=O)NC(C)CC (stereo unspecified),-16,-22,13,-17,11,·,·,·,·,·,·,·
CC1(C)CC(=O)C(C(=O)CCCCC(=O)C2C(=O)CC(C)(C)CC2=O)C(=O)C1,1,-21,-7,4,9,4.4*,0.01,0.006,0.035,0.0085,0.02,0.011
CCCC(=O)NC(c1ccc2c(c1)OCO2)c1cc(Cl)c2cccnc2c1O (stereo unspecified),4,2,-2,2,3,4.1*,0.0076,0.0057,0.03,0.0067,0.02,0.0086
N#CCCCSc1ncccc1-c1nc2ccccc2[nH]1,11,-47,5,10,0,0.44,0.0079,0.0061,0.027,0.0066,0.02,0.0086
COCCN(C(=O)CSc1nc2ccccc2c(=O)n1C(C)COC)c1c(N)n(Cc2ccccc2)c(=O)[nH]c1=O (stereo unspecified),8,-19,2,8,·,1.6,·,·,·,·,·,·
